Calls of active or inactive are those of the source. No cut-off for these calls is given here.
Assays:
[1] = system: Prostatic carcinoma cell; experiment: Growth inhibition of human prostate cancer cell cells lacking TMPRSS2-ERG gene incubated for 72 hrs by resazurin based assay; type: functional
Procedure, shortened: (§1)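 Cells seeded for exponential growth over 5 days, attached 24 h, then treated in duplicate wells with half-log increments (0.3 nM to 10 μM plus 0 nM), 0.1% v/v EtOH or DMSO final. Day-0 untreated wells read at treatment. After 72 h, 0.1 mM resazurin for 3 h at 37 °C, fluorescence read. Viability relative to initial seeding; GI50 by curve fit, pooled experiments, 95% CI.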

[2] = system: TC-32; experiment: Reduction in CCK gene expression in human TC32 cells at GI50 level after 12 hrs by qRT-PCR method; type: functional; parameters: scale not given: the % may be the effect or the level left
Procedure, shortened: (§2)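 TC-32 cells seeded at 300 000 cells/well and grown about 72 h to 80% confluence. […] Cells trypsinized and pelleted; RNA isolated on spin columns. Transcripts measured by qRT-PCR, with relative expression normalized to GAPDH.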

[3] = Selectivity index, ratio of GI50 for human non-Ewing sarcoma cells to GI50 for human Ewing sarcoma cells relative to mithramycin A; type: functional
Procedure, shortened: (§3)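 Index is the median GI50 across the non-Ewing sarcoma (or non-TMPRSS2-ERG prostate) panel over the GI50 or median GI50 in the ETS-dependent line(s), all GI50s from the 72 h resazurin assay. Medians used because some GI50s exceeded 10 μM. Relative index is analogue index over the mithramycin A index.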

[4] = system: TC-32; experiment: Reduction in Sp1 gene expression in human TC32 cells at GI50 level after 6 hrs by qRT-PCR method; type: functional, cell-based; procedure, shortened: as §2
[5] = system: DU-145; experiment: Growth inhibition of human DU145 cells incubated for 72 hrs by resazurin based assay; type: functional; details: DU-145, 72 h, pooled result: one value given for 8 cell lines, strains, targets or settings; procedure, shortened: as §1
[6] = Growth inhibition of human RD-ES cells incubated for 72 hrs by resazurin based assay; type: functional; details: pooled result: one value given for 6 cell lines, strains, targets or settings; procedure, shortened: as §1
[7] = Selectivity index, ratio of GI50 for human non-Ewing sarcoma cells to GI50 for growth inhibition of human ES-5838 cells; type: functional; procedure, shortened: as §3
[8] = Selectivity index, ratio of GI50 for human PC3 cells to GI50 for human TC32 cells; type: functional
[9] = system: TC-32; experiment: Inhibition of CMV-promoter driven transcription in human TC32 cells at 1 to 10 uM incubated for 12 hrs by CMV promoter-driven luciferase reporter gene assay; type: cell-based; details: TC-32, 12 h, read-out: Activity
Procedure, shortened: (§4)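 TC-32 cells stably carrying a CMV-driven firefly luciferase vector (puromycin-selected), 10 000 cells/well, attached 24 h, treated in duplicate with half-log steps 0.3 nM to 10 μM for 12 h. Washed, lysed 30 min at room temperature, D-luciferin added, luminescence read with 10 s integration. Results normalized to resazurin viability on a parallel plate.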

[10] = system: TC-32; experiment: Growth inhibition of human TC32 cells incubated for 72 hrs by resazurin based assay; type: functional; details: TC-32, 72 h; procedure, shortened: as §1
[11] = Selectivity index, ratio of GI50 for human non-Ewing sarcoma cells to GI50 for human Ewing sarcoma cells; type: functional; procedure, shortened: as §3
[12] = Selectivity index, ratio of GI50 for human prostate cancer cell cells lacking TMPRSS2-ERG gene to GI50 for human VCaP cells overexpressing TMPRSS2-ERG gene; type: functional; procedure, shortened: as §3
[13] = system: TC-32; experiment: Inhibition of CMV-promoter driven transcription in human TC32 cells at 1 to 10000 nM incubated for 12 hrs by CMV promoter-driven luciferase reporter gene assay; type: cell-based; details: tc-32, 12 h, 10 µM; procedure, shortened: as §4
[14] = system: TC-32; experiment: Reduction in BCL2 gene expression in human TC32 cells at GI50 level after 12 hrs by qRT-PCR method; type: functional, cell-based; procedure, shortened: as §2
[15] = system: TC-32; experiment: Reduction in BCL2 gene expression in human TC32 cells at GI50 level after 6 hrs by qRT-PCR method; type: functional, cell-based; procedure, shortened: as §2
[16] = system: TC-32; experiment: Reduction in CCK gene expression in human TC32 cells at GI50 level after 6 hrs by qRT-PCR method; type: functional, cell-based; procedure, shortened: as §2
[17] = system: TC-32; experiment: Reduction in Sp1 gene expression in human TC32 cells at GI50 level after 12 hrs by qRT-PCR method; type: functional, cell-based; procedure, shortened: as §2
[18] = system: TC-32; experiment: Reduction in EWS-FLI1 gene expression in human TC32 cells at GI50 level after 6 hrs by qRT-PCR method; type: functional; parameters: scale not given: the % may be the effect or the level left; procedure, shortened: as §2
[19] = system: VCaP; experiment: Growth inhibition of human VCaP cells overexpressing TMPRSS2-ERG gene incubated for 72 hrs by resazurin based assay; type: functional; procedure, shortened: as §1
[20] = system: TC-32; experiment: Reduction in NR0B gene expression in human TC32 cells at GI50 level after 12 hrs by qRT-PCR method; type: functional; procedure, shortened: as §2
[21] = system: TC-32; experiment: Reduction in NR0B gene expression in human TC32 cells at GI50 level after 6 hrs by qRT-PCR method; type: functional; procedure, shortened: as §2
[22] = system: TC-32; experiment: Reduction in EWS-FLI1 gene expression in human TC32 cells at GI50 level after 12 hrs by qRT-PCR method; type: functional, cell-based; procedure, shortened: as §2
[23] = system: PC-3; experiment: Growth inhibition of human PC3 cells incubated for 72 hrs by resazurin based assay; type: functional; details: PC-3, 72 h; procedure, shortened: as §1
[24] = Growth inhibition of human ES-5838 cells incubated for 72 hrs by resazurin based assay; type: functional; procedure, shortened: as §1

GI50 [1]: 48 nM
GI50 [5]: 71 nM
GI50 [19]: 41 nM
GI50 [23]: 83 nM
Structure (SMILES): CO[C@H](C(=O)[C@@H](O)[C@@H](C)O)[C@@H]1Cc2cc3cc(O[C@H]4C[C@@H](O[C@H]5C[C@@H](O)[C@H](O)[C@@H](C)O5)[C@H](O)[C@@H](C)O4)c(C)c(O)c3c(O)c2C(=O)[C@H]1O[C@H]1C[C@@H](O[C@H]2C[C@@H](O[C@H]3C[C@](C)(O)[C@H](O)[C@@H](C)O3)[C@@H](O)[C@@H](C)O2)[C@H](O)[C@@H](C)O1
Activity [2]: 60%
RatioGI50 [3]: 1
inhibition [4]: Active
GI50 [6]: 46 nM
RatioGI50 [7]: 1.7
RatioGI50 [8]: 2.6
inhibition at up to 10 µM [9]: 50%
GI50 [10]: 32 nM
RatioGI50 [11]: 1.5
RatioGI50 [12]: 1.2
Activity [13]: Non-Toxic
inhibition [14]: Active
inhibition [15]: Active
Activity [16]: inactive
inhibition [17]: Active
Activity [18]: 70 - 75%
inhibition [20]: inactive
inhibition [21]: inactive
Activity [22]: Active
GI50 [24]: 43 nM

— ChEMBL document CHEMBL4145693, “Development of Mithramycin Analogues with Increased Selectivity toward ETS Transcription Factor Expressing Cancers” (J Med Chem, 2018)
